Assay results as given in ChEMBL document CHEMBL5357066, “Development of Novel Membrane Disrupting Lipoguanidine Compounds Sensitizing Gram-Negative Bacteria to Antibiotics” (ACS Med Chem Lett, 2024).
In brackets after ≈: the same amount, converted by molar mass.

These compounds were tested on Klebsiella pneumoniae (assay: Synergistic antibacterial activity against […] Klebsiella pneumoniae M6 assessed as rifampicin MIC at <=0.25 times MIC incubated for overnight by microbroth dilution checkerboard assay).
Type: functional
Procedure, shortened: (§1)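 Checkerboard run under the MIC conditions (TSB, overnight, 37 °C). Antibiotic and lipoguanidine 2-fold series were combined on one plate before bacteria were added. Growth/no-growth was scored as for the MIC (<0.1 OD600). Single-agent MICs were measured on the same plates. Three independent repeats were done.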

SMILES | MIC
NCCCCCCCCN=C(N)N | 16 µg/mL

These compounds were tested on Escherichia coli (assay: Synergistic antibacterial activity against Escherichia coli NCTC 12923 assessed as fold change in rifampicin MIC at <=0.25 times MIC incubated for overnight by microbroth dilution checkerboard assay relative to rifampicin alone).
Type: functional
Procedure, shortened: (§2)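 Checkerboard microdilution under MIC conditions (TSB, overnight, 37 °C). Two-fold series of each agent were combined on one plate before bacteria were added, and single-agent MICs were measured on the same plate. FIC = sum of combination MIC/alone MIC for each agent, taken from the most synergistic well. Three independent repeats, mean ± SD. ≤0.5 was taken as strong synergy and 0.5–<1 as weak.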

SMILES | fold change (FC)
NCCCCCCCCN=C(N)N | 0

The compounds below were run on Klebsiella pneumoniae (assay: Synergistic antibacterial activity against Klebsiella pneumoniae NCTC 13368 assessed as rifampicin MIC at <=0.25 times MIC incubated for overnight by microbroth dilution checkerboard assay).
Type: functional
Procedure, shortened: as §2

SMILES | MIC
NCCCCCCCCN=C(N)N | 32 µg/mL

What follows are compounds tested on Pseudomonas aeruginosa (assay: Synergistic antibacterial activity against Pseudomonas aeruginosa PAO1 assessed as fold change in rifampicin MIC at <=0.25 times MIC incubated for overnight by microbroth dilution checkerboard assay relative to rifampicin alone).
Type: functional
Procedure, shortened: (§3)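 Checkerboard microdilution in Tryptic Soy Broth, run like the MIC assay. Overnight TSB cultures were back-diluted to OD 0.01 and added 1:1 to the combined two-fold series of both agents, then incubated overnight at 37 °C. Growth/no-growth was called at <0.1 OD600. MICs alone were read on the same plates. FIC index came from the most synergistic well; three independent repeats, mean ± SD.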

SMILES | fold change (FC)
NCCCCCCCCN=C(N)N | 0

Each compound was assayed on Acinetobacter baumannii (assay: Antibacterial activity against Acinetobacter baumannii ATCC 17978 assessed as bacterial growth inhibition incubated for overnight by microbroth dilution method).
Type: functional
Procedure, shortened: (§4)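 Broth microdilution in Tryptic Soy Broth. DMSO stocks were diluted in TSB as 2-fold series. Overnight TSB cultures were back-diluted to OD 0.01 and mixed 1:1 with compound. Incubation was overnight at 37 °C. MIC was the lowest concentration without visible growth (<0.1 OD600). DMSO vehicle was checked at equivalent concentrations.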

SMILES | MIC
NCCCCCCCCN=C(N)N | > 128 µg/mL
CCCCCCCC/C=C\CCCCCCCCNC(=N)NCCCCCCCCN | 8 µg/mL (≈ 18.3 µM)

What follows are compounds tested on Staphylococcus aureus (assay: Antibacterial activity against methicillin resistant Staphylococcus aureus USA 300 assessed as bacterial growth inhibition incubated for overnight by microbroth dilution method).
Type: functional
Procedure, shortened: (§5)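 Microbroth dilution in Tryptic Soy Broth. DMSO stocks were diluted in TSB as 2-fold series. Overnight TSB cultures were back-diluted to OD 0.01 and mixed 1:1 with compound. Incubation was overnight at 37 °C. MIC is the lowest concentration with no visible growth (<0.1 OD600). DMSO at equivalent concentrations was checked.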

SMILES | MIC
NCCCCCCCCN=C(N)N | 128 µg/mL (≈ 687 µM)
CCCCCCCC/C=C\CCCCCCCCNC(=N)NCCCCCCCCN | 2 µg/mL (≈ 4.58 µM)

These compounds were tested on Pseudomonas aeruginosa (assay: Synergistic antibacterial activity against Pseudomonas aeruginosa NCTC 13437 assessed as fold change in rifampicin MIC at <=0.25 times MIC incubated for overnight by microbroth dilution checkerboard assay relative to rifampicin alone).
Type: functional
Procedure, shortened: as §3

SMILES | fold change (FC)
NCCCCCCCCN=C(N)N | 0

Each compound was assayed on Klebsiella pneumoniae (assay: Antibacterial activity against ESBL Klebsiella pneumoniae NCTC 13368 assessed as bacterial growth inhibition incubated for overnight by microbroth dilution method).

SMILES | MIC
NCCCCCCCCN=C(N)N | > 128 µg/mL
CCCCCCCC/C=C\CCCCCCCCNC(=N)NCCCCCCCCN | 32 µg/mL (≈ 73.3 µM)

These compounds were tested on Enterococcus faecalis (assay: Antibacterial activity against vancomycin resistant Enterococcus faecalis NCTC 12201 assessed as bacterial growth inhibition incubated for overnight by microbroth dilution method).
Type: functional
Procedure, shortened: as §5

SMILES | MIC
NCCCCCCCCN=C(N)N | > 128 µg/mL
CCCCCCCC/C=C\CCCCCCCCNC(=N)NCCCCCCCCN | 2 µg/mL (≈ 4.58 µM)

These compounds were tested on Staphylococcus aureus (assay: Antibacterial activity against methicillin resistant Staphylococcus aureus NCTC 13616 assessed as bacterial growth inhibition incubated for overnight by microbroth dilution method).
Type: functional
Procedure, shortened: as §5

SMILES | MIC
NCCCCCCCCN=C(N)N | > 128 µg/mL
CCCCCCCC/C=C\CCCCCCCCNC(=N)NCCCCCCCCN | 4 µg/mL (≈ 9.16 µM)

These compounds were tested on Enterococcus faecalis (assay: Antibacterial activity against vancomycin sensitive Enterococcus faecalis NCTC 775 assessed as bacterial growth inhibition incubated for overnight by microbroth dilution method).

SMILES | MIC
NCCCCCCCCN=C(N)N | > 128 µg/mL
CCCCCCCC/C=C\CCCCCCCCNC(=N)NCCCCCCCCN | 4 µg/mL (≈ 9.16 µM)

What follows are compounds tested on Pseudomonas aeruginosa (assay: Synergistic antibacterial activity against Pseudomonas aeruginosa NCTC 13437 assessed as rifampicin MIC at <=0.25 times MIC incubated for overnight by microbroth dilution checkerboard assay).
Type: functional
Procedure, shortened: as §3

SMILES | MIC
NCCCCCCCCN=C(N)N | 32 µg/mL

These compounds were tested on Staphylococcus aureus (assay: Antibacterial activity against methicillin sensitive Staphylococcus aureus ATCC 9144 assessed as bacterial growth inhibition incubated for overnight by microbroth dilution method).
Type: functional
Procedure, shortened: as §5

SMILES | MIC
NCCCCCCCCN=C(N)N | 128 µg/mL (≈ 687 µM)
CCCCCCCC/C=C\CCCCCCCCNC(=N)NCCCCCCCCN | 4 µg/mL (≈ 9.16 µM)

The compounds below were run on Acinetobacter baumannii (assay: Synergistic antibacterial activity against Acinetobacter baumannii AYE assessed as fold change in rifampicin MIC at <=0.25 times MIC incubated for overnight by microbroth dilution checkerboard assay relative to rifampicin alone).
Type: functional
Procedure, shortened: as §2

SMILES | fold change (FC)
NCCCCCCCCN=C(N)N | >=4

The compounds below were run on Pseudomonas aeruginosa (assay: Antibacterial activity against Pseudomonas aeruginosa PAO1 assessed as bacterial growth inhibition incubated for overnight by microbroth dilution method).
Type: functional
Procedure, shortened: as §4

SMILES | MIC
NCCCCCCCCN=C(N)N | > 128 µg/mL
CCCCCCCC/C=C\CCCCCCCCNC(=N)NCCCCCCCCN | > 128 µg/mL

The compounds below were run on Acinetobacter baumannii (assay: Synergistic antibacterial activity against Acinetobacter baumannii ATCC 17978 assessed as fold change in rifampicin MIC at <=0.25 times MIC incubated for overnight by microbroth dilution checkerboard assay relative to rifampicin alone).
Type: functional
Procedure, shortened: as §2

SMILES | fold change (FC)
NCCCCCCCCN=C(N)N | >=4

These compounds were tested on Acinetobacter baumannii (assay: Antibacterial activity against Acinetobacter baumannii AYE assessed as bacterial growth inhibition incubated for overnight by microbroth dilution method).
Type: functional
Procedure, shortened: as §4

SMILES | MIC
NCCCCCCCCN=C(N)N | > 128 µg/mL
CCCCCCCC/C=C\CCCCCCCCNC(=N)NCCCCCCCCN | 32 µg/mL (≈ 73.3 µM)

The compounds below were run on Klebsiella pneumoniae (assay: Antibacterial activity against Klebsiella pneumoniae M6 assessed as bacterial growth inhibition incubated for overnight by microbroth dilution method).

SMILES | MIC
NCCCCCCCCN=C(N)N | > 128 µg/mL
CCCCCCCC/C=C\CCCCCCCCNC(=N)NCCCCCCCCN | > 128 µg/mL

The compounds below were run on Staphylococcus aureus (assay: Antibacterial activity against methicillin sensitive Staphylococcus aureus 1199B assessed as bacterial growth inhibition incubated for overnight by microbroth dilution method).
Type: functional
Procedure, shortened: as §5

SMILES | MIC
NCCCCCCCCN=C(N)N | > 128 µg/mL
CCCCCCCC/C=C\CCCCCCCCNC(=N)NCCCCCCCCN | 4 µg/mL (≈ 9.16 µM)

Each compound was assayed on Pseudomonas aeruginosa (assay: Antibacterial activity against Pseudomonas aeruginosa NCTC 13437 assessed as bacterial growth inhibition incubated for overnight by microbroth dilution method).
Type: functional
Procedure, shortened: as §4

SMILES | MIC
NCCCCCCCCN=C(N)N | > 128 µg/mL
CCCCCCCC/C=C\CCCCCCCCNC(=N)NCCCCCCCCN | > 128 µg/mL

These compounds were tested on Escherichia coli (assay: Synergistic antibacterial activity against Escherichia coli NCTC 12923 assessed as rifampicin MIC at <=0.25 times MIC incubated for overnight by microbroth dilution checkerboard assay).
Type: functional
Procedure, shortened: as §2

SMILES | MIC
NCCCCCCCCN=C(N)N | 16 µg/mL

Each compound was assayed on Enterococcus faecium (assay: Antibacterial activity against vancomycin resistant Enterococcus faecium NCTC 12204 assessed as bacterial growth inhibition incubated for overnight by microbroth dilution method).
Type: functional
Procedure, shortened: as §5

SMILES | MIC
NCCCCCCCCN=C(N)N | > 128 µg/mL
CCCCCCCC/C=C\CCCCCCCCNC(=N)NCCCCCCCCN | 4 µg/mL (≈ 9.16 µM)

These compounds were tested on Escherichia coli (assay: Antibacterial activity against Escherichia coli NCTC 12923 assessed as bacterial growth inhibition incubated for overnight by microbroth dilution method).
Type: functional
Procedure, shortened: as §4

SMILES | MIC
NCCCCCCCCN=C(N)N | 128 µg/mL (≈ 687 µM)
CCCCCCCC/C=C\CCCCCCCCNC(=N)NCCCCCCCCN | 16 µg/mL (≈ 36.6 µM)

These compounds were tested on Acinetobacter baumannii (assay: Synergistic antibacterial activity against Acinetobacter baumannii ATCC 17978 assessed as rifampicin MIC at <=0.25 times MIC incubated for overnight by microbroth dilution checkerboard assay).
Type: functional
Procedure, shortened: as §2

SMILES | MIC
NCCCCCCCCN=C(N)N | 1 µg/mL

The compounds below were run on Pseudomonas aeruginosa (assay: Synergistic antibacterial activity against Pseudomonas aeruginosa PAO1 assessed as rifampicin MIC at <=0.25 times MIC incubated for overnight by microbroth dilution checkerboard assay).
Type: functional
Procedure, shortened: as §3

SMILES | MIC
NCCCCCCCCN=C(N)N | 32 µg/mL

Each compound was assayed on Acinetobacter baumannii (assay: Synergistic antibacterial activity against Acinetobacter baumannii AYE assessed as rifampicin MIC at <=0.25 times MIC incubated for overnight by microbroth dilution checkerboard assay).
Type: functional
Procedure, shortened: as §2

SMILES | MIC
NCCCCCCCCN=C(N)N | 4 µg/mL

Each compound was assayed on Klebsiella pneumoniae (assay: Synergistic antibacterial activity against Klebsiella pneumoniae NCTC 13368 assessed as fold change in rifampicin MIC at <=0.25 times MIC incubated for overnight by microbroth dilution checkerboard assay relative to rifampicin alone).
Type: functional
Procedure, shortened: as §1

SMILES | fold change (FC)
NCCCCCCCCN=C(N)N | 0
